# PMC4227816 (Journal of the American Chemical Society, 2014)
# Where a name gives a salt, the structure may show the parent alone.
# System: HIV-1RF challenged T-lymphoblastic CEM-SS cells
# Experiment: XTT anti-HIV-1 cytopathicity assay in CEM-SS cells
# Type: cell-based
# How it was run: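 CEM-SS cells grown in phenol red-free RPMI 1640 with 5% FBS, 2 mM L-glutamine and 50 μg/mL gentamicin. Washed log-phase cells seeded at 5 × 10^3 per well with serial dilutions of compound in DMSO. HIV-1RF diluted to give 80–90% cell kill at 6 days, with parallel uninfected wells for toxicity. Incubated 6 days at 37 °C, viability read by XTT, in triplicate.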
smiles,measurement,value
CC(=O)c1ccc2c(c1)N(CCCN(C)C)c1ccccc1S2 [Acepromazine maleate],protective effect against HIV-1-induced cytopathicity (in words),not protective
